Activity calls are given as the source filed them. The calls are words filed in the database; no cut-off is given here.
Tests used:
[1] = tested on: Escherichia coli; assay: Antibacterial activity against Escherichia coli; format: functional, organism-based
[2] = tested on: Staphylococcus epidermidis; assay: Antibacterial activity against Staphylococcus epidermidis; format: functional, organism-based
[3] = tested on: RAW264.7; assay: Inhibition of LPS-induced NO production in mouse RAW264.7 cells incubated 1 hr prior to LPS challenge measured after 20 hrs by Griess assay; format: functional, cell-based
In short: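 RAW 264.7 cells seeded at 10^6 cells/mL and grown 20 h before compound (DMSO stock diluted 20-fold in medium). After 1 h pretreatment, LPS (10 μg/mL stock, 10 μL/well) added, then 20 h further incubation. Supernatant nitrite read by Griess reagent, 20 min at 23 °C, absorbance 550 nm, against 0–100 μM nitrite standards. Output expressed as % of solvent control; triplicate, mean and SD.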

[4] = tested on: RAW264.7; assay: Cytotoxicity against mouse RAW264.7 cells after 24 hrs by ATPLite assay; format: cell-based; settings: RAW264.7, 24 h
In short: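 RAW 264.7 cells in colour-free DMEM with 10% FBS, 2 mM L-glutamine, 1 mM pyruvate, penicillin/streptomycin; 30 000 cells/well, compounds from DMSO stocks diluted 20-fold in medium, six concentrations; 24 h at 37 °C, 5% CO2. Cellular ATP read by ATPlite luminescence after lysis and 10 min dark adaptation. Chlorambucil as positive control; triplicate; EC50 from curve fit.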

[5] = tested on: RAW264.7; assay: Selectivity index, ratio of EC50 for mouse RAW264.7 cells to IC50 for mouse RAW264.7 cells assessed as LPS-induced NO production; format: functional
In short: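 Index is cytotoxicity EC50 in RAW 264.7 cells (24 h ATPlite) divided by the IC50 for inhibition of LPS-induced nitrite production in the same cells (Griess readout).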

[6] = tested on: Pseudomonas aeruginosa; assay: Antibacterial activity against Pseudomonas aeruginosa; format: functional, organism-based
[7] = tested on: RAW264.7; assay: Inhibition of LPS-induced TNF-alpha production in mouse RAW264.7 cells; format: functional, cell-based
[8] = tested on: Staphylococcus aureus; assay: Antibacterial activity against methicillin-sensitive Staphylococcus aureus; format: functional, organism-based
[9] = tested on: NIH3T3; assay: Inhibition of A23187-induced prostaglandin E2 production in Swiss albino mouse 3T3 cells; format: functional, cell-based
[10] = tested on: Staphylococcus aureus; assay: Antibacterial activity against methicillin-resistant Staphylococcus aureus; format: functional, organism-based
[11] = Solubility of the compound; format: physicochemical

With C/C(=C\COc1ccc2ccc(=O)oc2c1)C1=C(CN2CCCC2C(=O)O)C(=O)C(C)(C)O1 (mixture of isomers) as the molecule, how does the Activity [1] read?
The Activity was “inactive”.

And the Activity [2]?
Its Activity is “inactive”.

What about the IC50 [3] of the same molecule?
The IC50 was 23.4 µM.

What about the EC50 [4] of the same molecule?
The EC50 was 74.7 µM.

And the “Selectivity Index” value [5]?
The value was 3.2.

And the Activity [6]?
The Activity was “inactive”.

And the inhibition [7]?
The inhibition was “inactive”.

What about the Activity [8] of the same molecule?
The Activity was “inactive”.

What about the inhibition [9] of the same molecule?
The inhibition was “inactive”.

And the Activity [10]?
The Activity was “inactive”.

And the solubility [11]?
The solubility was 245 µg/mL.

Reference: ChEMBL document CHEMBL2407037, “Parvifloranines A and B, two 11-carbon alkaloids from Geijera parviflora” (J Nat Prod, 2013)
